Measured values published in the EternaBench riboswitch data.

Test system: MS2 coat protein
Experiment: apparent Kd, MS2 coat protein; higher = weaker binding; RNA-MaP array; FMN 200 µM where present
How it was run: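 The apparent Kd comes from binding curves fitted cluster by cluster, filtered, and summarised as a median. Those curves followed SNAP-549-labelled MS2 coat protein from 0.7 or 1.5 nM, doubling to 3 µM, on Illumina sequencing-chip clusters where stalled E. coli RNA polymerase had transcribed the designs, without and then with constant ligand. The buffer was 100 mM Tris-HCl pH 7.5, 80 mM KCl, 4 mM MgCl2, BSA, DTT, yeast tRNA and Tween-20, and green signal was normalised to red-channel RNA signal and control-cluster median Fmax.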

[1] = designed as: OFF switch for flavin mononucleotide, no ligand
[2] = ligand present: flavin mononucleotide, designed as: OFF switch for flavin mononucleotide
[3] = designed as: ON switch for flavin mononucleotide, no ligand
[4] = ligand present: flavin mononucleotide, designed as: ON switch for flavin mononucleotide

| Sequence | apparent Kd [1] [µM] | apparent Kd [2] [µM] | apparent Kd [3] [µM] | apparent Kd [4] [µM] |
| --- | --- | --- | --- | --- |
| ACAAAUGGAGGAUAUACAUGAGGAUCACCCAUGUUUAUCCUACAUAUGUGAUAAUCAUGUAGAAGGCCAUUUGA | 0.0247 | 0.0159 | – | – |
| AAUAAGUGAGGAUAUACGUCUGGACCCGGGAGGGCUAUAUAACAUGAGGAUCACCCAUGUAGAAGGCACAAUAA | 0.0139 | 0.0159 | – | – |
| AAUUGACCGCUAGGAUAUGCACAUGAGGAUCACCCAUGUAAGCGUGUAAAGUGGUAUGCCCGUGUGUAGAAGGAGCGAUGCUGA | 0.0476 | 0.0406 | – | – |
| UAAAUGUGAGGAUAUUCGAAUAACACGGAGACGUGUUGUUCGGAGAAGGCACAUGAGGAUCACCCAUGUUCCUU | 0.0227 | 0.219 | – | – |
| AUAUUUGAUGAGGAUAUCGUUGUGGGUAUAUAGCGAGAAGGCAUUACAUGAGGAUCACCCAUGUAGUGUGGGUU | 0.0259 | 0.037 | – | – |
| ACGGUGGUCACAGGAUAUCCGGCCCGCGUGCUCGGAGAAGGGUGACUCAGAACCACAUGAGGAUCACCCAUGUGCCUUGCCGUA | – | – | 0.122 | 0.0251 |
| GGGUACAUCGGAGGAUAUCAUGUAAAUACAUGAGGAUCACCCAUGUCGAUUGAGACAUCGGAGAUUGAGAAGGCCGAUGUACCG | – | – | 0.0745 | 0.534 |
| AGGGUAGUAGGAUAUACAUGAGGAUCACCCAUGUUUCCAUUGCGUGACUGGUCCUAGUGUAGAAGGGCUAGCAC | 0.0186 | 0.0176 | – | – |
| AGAAAUUAGUGAGGAUAUGCUUAAAUUGUAGUUGCAGAAGGCACGGACCACAAGACAUGAGGAUCACCCAUGUGGUAUUUAGAU | 0.0289 | 0.033 | – | – |
| GAAAGGGCAGGAUAUGCAUGUUGGCAAAAUUCUCAGCAAGAACAUGAGGAUCACCCAUGUAGAAGGGCCAACGG | 0.0423 | 0.0599 | – | – |
| CGGUCGAUGUAAGGAUAUCGACUGGAAUACAGUCGAGAAGGUACAUGAGGAUCACCCAUGUAAUCCAAUAAUAAAUAACGACCG | 0.0126 | 0.0225 | – | – |
| AAUGGGCAGCAGAAGGCAUGUCUACGGACAUGAGGAUCACCCAUGUAGUAAAGCCGAAAGGCGCAUGAGGAUAUGCUGCCCUAA | – | – | – | 0.00823 |
| AGCCAACAUGAGGAUCACCCAUGUCUACAGGAUUAAGGAUAUGGGCAGGACUUCCCUGCACUAGAAGGUGAUCCAA | – | – | 0.0289 | 0.251 |
| ACAUACAUUCGAGGAUAUCGGUGAUUAAUUUUACGAGAAGGCGAUUUAAGGCAUAAUGCUUUAGACAUGAGGAUCACCCAUGUA | – | – | 0.0729 | 0.0344 |
| CCGAGUAGCGCAGGAUAUGACUUGGUUGUUUGGUCAGAAGGGUGAUUCUCGGUAAGAAACAGGACAUGAGGAUCACCCAUGUCA | – | – | 0.102 | 0.0249 |
| GUGCAAUGAGGAUAUACGUAGGUGAACAUCUGUGUGCUCCUACAUGAGGAUCACCCAUGUAGAAGGCAUGUCAC | 0.0123 | 0.0226 | – | – |
| GUAGCUAUCGGAGGAUAUUCAUACCGGAAACGGACAUGAGGAUCACCCAUGUGUCGAAAGCCUUGGGAGAAGGCCGAUAGCUAC | – | – | 0.181 | 0.0592 |
| GCGAGUAAAGCAGGAUAUCUAUUGUCUCUGUAACAUGAGGAUCACCCAUGUAGAGAAGGGCUUAGUCAUACACUUCGAACUCGC | 0.00557 | 0.00538 | – | – |
| AUAGUACAUGAGGAUCACCCAUGUCAGGAUAUCGGAUGUGACAUGAAAAAAAUGUUAAUGAGAAGGGACUAUAA | 0.0436 | 0.049 | – | – |
| UGGUACUAGGGAGGAUAUGGGAAGAUACAUGAGGAUCACCCAUGUUUAAGAAUGCCGAGAGGCAACUAGAAGGCGCUAGUACCU | – | – | 0.71 | 0.0909 |
